Compound activity deposited in PubChem by several laboratories.
This is a sample that favours compounds with a hit; in the whole collection about 4.9% have one here.
CHT block: inhibitors of human choline transporter CHT; High affinity choline transporter 1 (Homo sapiens), Q9GZV3; CHT-expressing cells, membrane potential dye, choline response; stronger effect = lower value; B-score at 10 µM; 310,000 compounds, 0.86% hits;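 active = B-score over 3 SD under the library average, and starting fluorescence ratio not unusually high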;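 note: choline stimulus applied at its EC90 after an EC20 pre-addition; B-score computed on integrated fluorescence ratio after choline addition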
PHOSPHO1 inh: PubChem AID 1565 | Phosphoethanolamine/phosphocholine phosphatase (Homo sapiens), Q8TCT1 | recombinant PHOSPHO1, absorbance phosphatase assay | inhibition, % at 13.3 µM | 290,000 compounds, 1.1% hits; in the data active = inhibition above about 60%
Target sequence (Q8TCT1 whole entry, looked up): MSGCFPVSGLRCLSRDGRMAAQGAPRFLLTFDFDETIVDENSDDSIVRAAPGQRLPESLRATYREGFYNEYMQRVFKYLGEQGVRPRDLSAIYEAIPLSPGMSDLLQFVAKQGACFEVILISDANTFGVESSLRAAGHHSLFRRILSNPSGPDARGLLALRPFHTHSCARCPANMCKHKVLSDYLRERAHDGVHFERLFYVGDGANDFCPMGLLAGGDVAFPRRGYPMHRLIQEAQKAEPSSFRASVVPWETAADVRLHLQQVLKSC
HSF-1 act: HSF-1 activators, primary screen, NIH3T3-HGL cells, MG132 stress, luminescence, single point | NIH3T3-HGL HSF-1 luciferase reporter, 8 h; 100% = twice DMSO control signal | activation, % at 9 µM | 300,000 compounds, 1.7% hits;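 active = mean replicate activation of at least 50% with a set share of replicates each reaching 50%; inconclusive = only one of those two conditions met; inactive = mean below 50% and too few replicates reaching it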;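 note: 0% = median of the neutral control wells and 100% = twice that signal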
HSF1 inhib: HSF1 inhibitors in luciferase reporter cells, primary screen, cell-based, NIH3T3, luminescence. NIH3T3-HGL HSE-luciferase, MG132-induced, luminescence 8 h; stronger effect = lower value. activity change, negative = inhibition, % at 7.5 µM (by protocol). 300,000 compounds, 0.77% hits. AID 2098, 2009;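 active = more than half of replicate wells show activity change below -50%, luminescence cut by over half; inconclusive = some wells, but at most half, below -50%; inactive = no replicate well below -50%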;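 note: luciferase reports HSF-1 transcriptional activity via heat shock element; 0% = median of DMSO wells and -100% = zero luminescence signal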
Lipid droplet: inhibitors of hepatocyte lipid droplet formation, primary screen, imaging, high-throughput imaging, BODIPY stain. AML12 mouse hepatocytes, oleate lipid droplets. inhibition, % at 6.5 µM. 240,000 compounds, 0.4% hits;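 active = lipid droplet intensity inhibited by at least 50%, with more than 500 cells counted; inconclusive = wells with under 300 cells, treated as cytotoxic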
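Material – AML12 mouse liver cells · Also added – oleate loading, 100 µM · Compound dosing – 6.5 µM single-point dosing · Times – overnight treatment with compound plus oleate · Measured by – fluorescence imaging, 20x objective, two fields per well · Read-out – percent inhibition of filter-corrected integrated lipid droplet intensity per well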
CHT PAM: CHT positive allosteric modulators, primary screen, cell-based, membrane potential dye, choline EC20 | CHT-expressing cells; stronger effect = higher value; LV-AA mutant CHT in HEK293 cells | B-score at 10 µM | 310,000 compounds, 0.49% hits;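 active = initial fluorescence not abnormally high and integrated response B-score, plate-corrected, over 3 SD above library mean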
CHT block conf: CHT inhibitors, confirmation, cell-based, membrane potential dye, duplicate | shares compounds with CHT block | CHT activity remaining % of control (stronger effect = lower value), % at 10 µM | CHT-expressing cells, choline membrane potential dye; LV-to-AA substituted CHT, HEK293 cells | 2,400 compounds, 70% hits;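 active = choline transporter activity left, mean of duplicates at 10 µM, below buffer-only control mean minus 3 SD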;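 note: depolarization triggered by choline at its EC90 following an EC20 pre-addition; 0% = hemicholinium-3 full block and 100% = buffer-only control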
HEK293 MPD ctr: membrane potential effects in parental HEK293, counter-screen for CHT inhibitor project, cell-based, membrane potential dye; shares compounds with CHT block; choline response; active = decrease or increase beyond buffer ±3SD; membrane potential ratio readout (active if shifted either direction beyond buffer ±3SD; no single direction) at 10 µM; 2,400 compounds, 4% hits; AID 493222, 2011;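 note: parental cells lack the transporter so any hit is non-specific; ratio is peak minus trough fluorescence over baseline after EC90 choline challenge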
Active calls of the source: *; i = inactive; ? = inconclusive; nt = not tested or not shown.

SMILES	CHT block	PHOSPHO1 inh	HSF-1 act	HSF1 inhib	Lipid droplet	CHT PAM	CHT block conf	HEK293 MPD ctr
COc1ccc(N(CC(=O)Nc2ccc(C)c(C)c2)S(=O)(=O)c2c(C)n[nH]c2C)cc1	i	4	5	7	nt	i	nt	nt
CCn1cc(CNC(=O)c2cc(COc3ccc(F)cc3F)on2)cn1	i	52	-12	3	-6	i	69%*	i
CCC(Sc1nc2ccncc2[nH]1)C(=O)Nc1cc(Cl)ccc1C (configuration not stated)	-5.9*	-11	0	-13	0	i	i	i
CCOc1cc(/C=C2/C(=O)ON=C2C)cc(Br)c1O	-9.6*	20	-7	5	-12	i	42%*	i
CC(=O)/C(=N\Nc1cccc(Cl)c1)Sc1nnc(-c2ccccc2)n1-c1ccccc1	i	4	1	-5	-13	i	nt	nt
Cc1cc(C(=O)CSc2nc3ccccc3c(=O)n2C)c(C)n1CC1CCCO1 (configuration not stated)	nt	12	0	1	-48	nt	nt	nt
CCN(CC)C(=O)N1CCN(S(=O)(=O)c2ccc(C)c(C)c2)CC1	-7.4*	16	-4	-2	0	i	37%*	i
O=c1c2ccccc2[nH]c(=S)n1CCN1CCCCC1	-12*	24	26	0	-11	i	40%*	i
CCCCCCCCN1[C@@H](CC(=O)O)c2ccc(C(F)(F)F)cc2S1(=O)=O	-6.1*	nt	2	5	nt	i	65%*	i
CC(C)OCCCNC(=O)CN1C(=O)CC(C)(C)S(=O)(=O)c2ccccc21	i	-9	8	-3	nt	i	nt	nt
O=S(=O)(c1ccc(F)c(F)c1)N1CCN(CCc2ccccc2)CC1	-6.8*	nt	-13	-2	-17	i	54%*	i
Cc1c(C(=O)N2CCOCC2)oc2ccc(Br)cc12	i	nt	-2	9	nt	i	nt	nt
CCOC(=O)CCNC(=O)c1ccccc1Br	i	-30	-6	-2	nt	i	nt	nt
CC(=O)N=c1sc2c3ccccc3ccc2n1C	i	9	nt	nt	nt	i	nt	nt
CSc1nc(N)nc(SCC(=O)Nc2cccc(F)c2)c1C#N	i	-12	18	16	24	i	nt	nt
CCn1c(SCc2nc3scc(-c4ccccc4)c3c(=O)[nH]2)nnc1-c1cccs1	-7.3*	-5	5	2	14	i	i	i
COCCN(C(=O)COC(=O)Cc1coc2cc(C)ccc12)c1c(N)n(Cc2ccccc2)c(=O)[nH]c1=O	i	nt	-6	-3	nt	i	nt	nt
O=C(C1CCCN(c2ncnc3c2nc2n3CCCCC2)C1)N1CCN(c2cccc(Cl)c2)CC1 (configuration not stated)	-10*	43	8	3	-6	i	47%*	i
CC(=O)/C(C#N)=C1\NC(=O)C(Cc2ccccc2C)S1 (configuration not stated)	i	46	-3	-5	13	i	nt	nt
O=C(CC(=O)NN=Cc1ccc2c(c1)CCC2)NN=Cc1ccc2c(c1)CCC2	nt	nt	-3	-3	nt	nt	nt	nt
CCOC(=O)c1c(C)n(CCNC(C)=O)c2ccc(O)cc12	i	-7	-7	-1	3	i	nt	nt
COc1ccc(NC(=O)COC(=O)Cc2cccs2)cc1OC	i	nt	-11	-3	nt	i	nt	nt
NC(=S)N/N=C1/CCSc2ccc3ccccc3c21	-5.6*	-7	0	-6	0	i	68%*	i
CC(C)CCNC(=O)CN(C(=O)CCC(=O)Nc1nccs1)C1CCCCC1	i	32	-2	-9	2	i	nt	nt
COc1cccc(CN2CCCC(C(=O)c3ccc4c(c3)OCO4)C2)c1OC (configuration not stated)	-12*	2	10	2	-38	i	i	i
SMILES	CHT block	PHOSPHO1 inh	HSF-1 act	HSF1 inhib	Lipid droplet	CHT PAM	CHT block conf	HEK293 MPD ctr
O=C(Nc1ccc(S(=O)(=O)Nc2cnc3ccccc3n2)cc1)c1cc(F)c(F)cc1Cl	-6.6*	22	3	2	0	i	27%*	i
COc1ccc(/C=C/C(=O)NC2CCCCCCC2)cc1S(=O)(=O)N1CCOCC1	-7.6*	-1	19	7	-1	i	20%*	i
O=C(CSCc1cnn(-c2ccccc2)c1-n1cccc1)NCc1cccs1	-6.5*	32	nt	nt	-12	i	i	i
O=C(c1ccco1)N1CCC(c2nc(-c3ccccc3Cl)no2)CC1	-5.7*	-25	-7	1	-13	i	i	i
COc1ccc2[nH]cc(CCNC(=O)Nc3ccccc3)c2c1	i	nt	39	2	nt	i	nt	nt
Cc1ccc(C(=O)C[n+]2cccc3ccccc32)cc1	-6.5*	2	6	-4	-3	i	29%*	i
COC(=O)CSc1nc2ccc(NC(=O)c3ccccc3C(=O)N3CCOCC3)cc2s1	i	-4	10	-2	-3	i	nt	nt
Cc1ccc(-c2nnc(N3CC(C)OC(C)C3)c3ccccc23)cc1 (configuration not stated)	-7.5*	13	-5	-1	4	i	59%*	i
Cc1ccc2cc3c(NS(=O)(=O)c4cccc5nonc45)nn(CC(C)C)c3nc2c1	-6*	45	5	2	20	i	64%*	i
CCn1c(=O)c(-[n+]2ccccc2)c(O)c2ccccc21	i	0	10	1	-13	i	nt	nt
Cc1ccc(C(=O)c2sc(Nc3ccccc3)c(C#N)c2N)cc1	i	-6	nt	nt	21	i	nt	nt
O=C(NCC1CCCO1)c1ccc2c3n(nc2c1)-c1ccccc1CO3 (configuration not stated)	i	40	11	17	nt	i	nt	nt
O=C(CC1C(=O)NCCN1C(=O)Nc1ccccc1)Nc1cc(Cl)cc(Cl)c1 (configuration not stated)	-5*	31	16	-1	0	i	16%*	i
Cc1ccc2c(c1)N(CCC(=O)NCC1CCCO1)C(=O)CO2 (configuration not stated)	i	32	5	-2	nt	i	nt	nt
